Assays:
[1] = Inhibition of Escherichia coli O18:K1 C7 hldE-K expressed in Escherichia coli BL21 using beta-heptose 7-phosphate as substrate incubated for 30 mins prior to substrate addition measured after 30 mins by luminescence assay
Procedure, shortened: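 E. coli HldE (His-tagged, IPTG-induced, Ni-NTA-purified), 3 nM, preincubated 30 min at room temperature with inhibitor in Hepes pH 7.5, MnCl₂, KCl, 0.012% Triton-X100, DTT, MBP. Reaction with 0.2 μM heptose 7-phosphate and 0.2 μM ATP, 30 min at room temperature. Remaining ATP read by luciferase/luciferin luminescence; 6−10 concentrations fitted to a Langmuir model for IC50.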

[2] = Inhibition of Escherichia coli O18:K1 C7 ribokinase expressed in Escherichia coli BL21 using D-ribose as substrate incubated for 30 mins prior to substrate addition measured after 30 mins by luminescence assay
Procedure, shortened: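 Ribokinase run as the HldE kinase assay: purified E. coli ribokinase at 0.6 nM, 3 μM D-ribose, 3 μM ATP. Inhibitor preincubated 30 min, reaction run 30 min at room temperature, luciferase luminescence read-out, IC50 from 6−10 concentrations.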

[3] = Inhibition of Serratia marcescens NEM017811 hldE-K expressed in Escherichia coli BL21 using beta-heptose 7-phosphate as substrate incubated for 30 mins prior to substrate addition measured after 30 mins by luminescence assay
Procedure, shortened: (§1)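 HldE kinase luminescence assay as for E. coli, with enzyme at 20 nM for K. pneumoniae, 20 nM for N. meningitidis and 10 nM for S. marcescens. Heptose 7-phosphate and ATP each at 0.2 μM; 30 min preincubation and 30 min reaction at room temperature.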

Escherichia coli [4] = test: Antimicrobial activity against tolC-deficient Escherichia coli O18:K1:H7 after overnight incubation in absence of erythromycin; format: functional
Procedure, shortened: (§2)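 Broth microdilution MIC in cation-adjusted MHB, final inoculum 5 × 10⁵ CFU/mL from early-to-log preculture; serial compound dilutions in 2% DMSO, overnight at 35 °C, growth scored visually. Each strain tested with and without erythromycin (1 μg/mL for K12 ΔacrAB ΔtolC, 8 μg/mL for K1 wild type, 1 μg/mL for K1 ΔtolC).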

Escherichia coli [5] = test: Antimicrobial activity against acrAB, tolC-deficient Escherichia coli str. K-12 substr. MG1655 after overnight incubation in absence of erythromycin; format: functional; procedure, shortened: as §2
[6] = Inhibition of Neisseria meningitidis 2C43 hldE-K expressed in Escherichia coli BL21 using beta-heptose 7-phosphate as substrate incubated for 30 mins prior to substrate addition measured after 30 mins by luminescence assay; procedure, shortened: as §1
Escherichia coli [7] = test: Antimicrobial activity against tolC-deficient Escherichia coli O18:K1:H7 after overnight incubation in presence of erythromycin; format: functional; procedure, shortened: as §2
Klebsiella pneumoniae = test: Inhibition of Klebsiella pneumoniae ATCC 700603 hldE-K expressed in Escherichia coli BL21 using beta-heptose 7-phosphate as substrate incubated for 30 mins prior to substrate addition measured after 30 mins by luminescence assay; details: ATCC 700603, BL21; procedure, shortened: as §1
Escherichia coli [8] = test: Antimicrobial activity against acrAB, tolC-deficient Escherichia coli str. K-12 substr. MG1655 after overnight incubation in presence of erythromycin; format: functional; procedure, shortened: as §2

| IC50 [1] | Compound | also measured |
| --- | --- | --- |
| > 300000 nM | COc1cccc(OC)c1-c1cnnc(N(CCCO)Cc2nc3ccccc3s2)n1 | – |
| 250 nM | COc1cccc(OC)c1-c1cnnc(NCc2nc3cc(OCC(=O)O)ccc3s2)n1 | – |
| 1200 nM | COc1ccc2sc(CNc3nncc(-c4c(C)cc(Br)cc4C)n3)nc2c1 | – |
| 89000 nM | COC(=O)c1ccc2nc(CNc3nncc(-c4c(OC)cccc4OC)n3)sc2c1 | – |
| 1400 nM | COc1cccc(OC)c1-c1cnnc(NCc2nc3cc(N)ccc3s2)n1 | – |
| 7600 nM | COc1cccc(OC)c1-c1cnnc(NCc2nc3cc(NC(C)=O)ccc3s2)n1 | – |
| 3400 nM | COc1cccc(OC)c1-c1cnnc(NCc2nc3ccc(O)cc3s2)n1 | – |
| 46000 nM | COc1cccc(OC)c1-c1cnnc(N(CCC(=O)O)Cc2nc3ccccc3s2)n1 | – |
| > 300000 nM | COc1cccc(OC)c1-c1cnnc(NCc2nc3ccccc3[nH]2)n1 | – |
| > 300000 nM | COc1ccc2sc(CNc3nncc(C(C)C)n3)nc2c1 | – |
| 1600 nM | COc1cccc(OC)c1-c1cnnc(NCc2nc3cc(Cl)ccc3s2)n1 | – |
| 40000 nM | COc1cccc(OC)c1-c1cnnc(OCc2nc(C)c(C)s2)n1 | – |
| 130 nM | COc1ccc2sc(CNc3nncc(-c4c(Cl)cccc4Cl)n3)nc2c1 | IC50 [2]: > 300000 nM; IC50 [3]: 1200 nM; MIC (Escherichia coli [4]): > 32 µg/mL; MIC (Escherichia coli [5]): > 32 µg/mL; IC50 [6]: 13000 nM; MIC (Escherichia coli [7]): > 32 µg/mL; IC50 (Klebsiella pneumoniae): 2300 nM; MIC (Escherichia coli [8]): > 32 µg/mL |
| 16 nM | CS(=O)(=O)NC(=O)COc1ccc2sc(CNc3nncc(-c4c(Cl)cccc4Cl)n3)nc2c1 | MIC (Escherichia coli [4]): > 32 µg/mL; MIC (Escherichia coli [5]): > 32 µg/mL; MIC (Escherichia coli [7]): > 32 µg/mL; MIC (Escherichia coli [8]): > 32 µg/mL |
| > 300000 nM | COc1cccc(OC)c1-c1cnnc(N2CCCCC2c2nc3ccccc3s2)n1 (stereo unspecified) | – |
| > 300000 nM | COc1ccc2sc(CNc3nncc(N4CCCCC4CO)n3)nc2c1 (stereo unspecified) | – |

| IC50 [1] | Compound | also measured |
| --- | --- | --- |
| 71 nM | O=C(CO)NCCOc1ccc2sc(CNc3nncc(-c4c(Cl)cccc4Cl)n3)nc2c1 | MIC (Escherichia coli [4]): > 32 µg/mL; MIC (Escherichia coli [5]): > 32 µg/mL; MIC (Escherichia coli [7]): > 32 µg/mL; MIC (Escherichia coli [8]): 4 µg/mL |
| > 300000 nM | COc1cccc(OC)c1-c1cnnc(NCc2ccccn2)n1 | – |
| 1400 nM | COc1ccc2sc(CNc3nncc(-c4c(C)cc(C#N)cc4C)n3)nc2c1 | – |
| 2000 nM | COc1cccc(OC)c1-c1cnnc(N(CC(=O)O)Cc2nc3ccccc3s2)n1 | – |
| 51 nM | COc1ccc2sc(CNc3nncc(-c4c(OC)ccc5ccccc45)n3)nc2c1 | MIC (Escherichia coli [4]): > 32 µg/mL; MIC (Escherichia coli [5]): > 32 µg/mL; MIC (Escherichia coli [7]): > 32 µg/mL; MIC (Escherichia coli [8]): > 32 µg/mL |
| 6000 nM | COc1cccc(OC)c1-c1cnnc(NCc2nc(C)c(C)s2)n1 | – |
| 360 nM | COc1ccc2sc(CNc3nncc(-c4c(C)cccc4C)n3)nc2c1 | MIC (Escherichia coli [4]): > 32 µg/mL; MIC (Escherichia coli [5]): > 32 µg/mL; MIC (Escherichia coli [7]): > 32 µg/mL; MIC (Escherichia coli [8]): > 32 µg/mL |
| 890 nM | COc1ccc2sc(CNc3nncc(-c4c(C)cc(-c5ccc(OC)nc5)cc4C)n3)nc2c1 | – |
| > 300000 nM | COc1cccc(OC)c1-c1cnnc(NCc2nc(C)c(CCO)s2)n1 | – |
| > 300000 nM | COc1ccc2sc(CNc3nncc(N4[C@H](C)CCC[C@@H]4C)n3)nc2c1 | – |
| 1900 nM | COc1cccc(OC)c1-c1cnnc(NCc2nc3c(s2)CCCC3)n1 | – |
| 49000 nM | COc1cccc(OC)c1-c1cnnc(NCc2nc3ccc(NC(C)=O)cc3s2)n1 | – |
| > 300000 nM | COc1cccc(OC)c1-c1cnnc(NCc2nc3ccccc3n2C)n1 | – |
| 34000 nM | COc1cccc(OC)c1-c1cnnc(NCc2nc3ccccc3o2)n1 | – |
| 150 nM | COc1ccc2sc(CNc3nncc(-c4cc(-c5cccnc5)ccc4Cl)n3)nc2c1 | – |
| 54000 nM | COc1cccc(OC)c1-c1cnnc(NC(C)c2nc(C)c(C)s2)n1 (stereo unspecified) | – |

— ChEMBL document CHEMBL2321650, “Novel HldE-K inhibitors leading to attenuated Gram negative bacterial virulence” (J Med Chem, 2013)
